Activity calls are given as the source filed them.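 Rule for the calls, unless noted: active = viability at or under a set limit in both replicates, limit being median viability minus 3 SD (cut at about 48% in these data, passing the limit was not always enough); inconclusive = at or under the limit in just one replicate; inactive = at or above the limit in both replicates.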 Peptide text beside a SMILES is read from it. * marks the point of attachment. Boc = CC(C)(C)OC(=O)*
What was measured:
[1] = reduced viability of SK-BR-3 breast cancer cells – cell-based, 24 h, human, pilot screen (AID 572;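 active = viability at or below 10% of carrier control in both of two separate runs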;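 note: compound exposure lasted between 18 and 24 h rather than exactly 24 h; 100% = carrier-treated control wells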); settings: SK-BR-3 viability, CellTiter-Glo luminescence, at 10 µM, stronger effect = lower value
[2] = HUVEC growth inhibition – cell-based, human, primary screen (AID 575;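 active = viability at or below 30% in both replicate assays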;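 note: 100% = median of untreated cell wells with 0.1% DMSO on each plate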); settings: HUVEC proliferation, CellTiter-Glo luminescence, 72 h; at 10 µM; stronger effect = lower value
Method in brief: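 System: primary human umbilical vein endothelial cells; Quantity: 1250 endothelial cells in each well; Buffer or medium: supplemented EBM, 2% fetal bovine serum; Doses: one dose, 10 µM final, 0.1% DMSO; Incubation: 72 h compound incubation; Technique: ATP-based CellTiter-Glo luminescent read; Evaluation: percent of median DMSO-control luminescence; Controls: vehicle and MePR control wells.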

[3] = H69AR cell proliferation blockers – human, duplicate replicates, primary screen (AID 580); settings: H69AR lung tumor cells viability, ATP luminescence, 72 h; at 10 µM; stronger effect = lower value;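 note: 100% = mean luminescence of untreated wells and 0% = no signal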
[4] = MRP1 drug-resistance reversers in H69AR cells – cell-based, doxorubicin co-treatment, pilot screen (AID 601;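 active = viability loss from added drug above about 55%, and viability with drug at most 40%, in both replicates, limit read from the data, passing the limit was not always enough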); settings: CellTiter-Glo, 72 h, at 10 µM; for differential viability (reversal): stronger effect = higher value
[5] = yeast transport mutant growth inhibition pilot in 384-well plates, post-Golgi transport modulator project (AID 636; in the data active = inhibition above about 31%); settings: absorbance 615 nm, about 18 h, stronger effect = higher value
[6] = growth suppression of yeast trafficking mutant, preliminary HTS, modulators of trafficking downstream of Golgi apparatus project, 1536-format plate, OD 615 nm (AID 637; in the data active = inhibition above about 30%); settings: yeast transport mutant growth, absorbance 615 nm, 18 h; stronger effect = higher value
[7] = H69AR cells + 2 uM doxorubicin, measured here: viability with 2 uM doxorubicin, stronger effect = lower value
[8] = H69AR cells, compound alone cytotoxicity

| SMILES | viability [1] | viability [2] | viability [3] | differential viability (reversal) ([4]; H69AR cells + 2 uM doxorubicin) | viability [4, 7] | viability [4, 8] | inhibition [5] | inhibition [6] |
| --- | --- | --- | --- | --- | --- | --- | --- | --- |
| CCOC(=O)N(C)c1ccc(C(O)(C(F)(F)F)C(F)(F)F)cc1 | 92% (inactive) | 91.7% (inactive) | 102% (inactive) | 5.16% (inactive) | 97.1% | 102% | 1.76% (inactive) | -6.55% (inactive) |
| CC(C)CC(NC(=O)OC(C)(C)C)C(=O)NC(C(=O)N1CCCC1C(N)=O)C(C)C (stereo not drawn) (Boc-Leu-Val-Pro-NH2; configuration not given here) | 103% (inactive) | 101% (inactive) | 111% (inactive) | 17.5% (inactive) | 93.8% | 111% | 0.78% (inactive) | -4.1% (inactive) |
| CCn1c(SCC(=O)Nc2ccccc2N2CCCCC2)nc2c1c(=O)n(C)c(=O)n2C | 113% (inactive) | 75.4% (inactive) | 73.9% (inactive) | 1.19% (inactive) | 72.7% | 73.9% | -6.13% (inactive) | 3.09% (inactive) |
| Cc1nnc(SCCCn2c(N3CCCCC3)nc3c2c(=O)[nH]c(=O)n3C)s1 | 104% (inactive) | 92% (inactive) | 97.4% (inactive) | 10.2% (inactive) | 87.1% | 97.4% | -6.03% (inactive) | 4% (inactive) |
| CC(C)(C)C1=Nn2c(nnc2-c2n[nH]c3c2CCC3)SC1 | 87% (inactive) | 97.3% (inactive) | 85.9% (inactive) | -4.71% (inactive) | 90.6% | 85.9% | -7.26% (inactive) | 4.68% (inactive) |
| O=C(c1ccccc1-c1nc(-c2ccccc2)no1)N1CCCC1 | 105% (inactive) | 120% (inactive) | 90.9% (inactive) | 9.27% (inactive) | 81.6% | 90.9% | -5.07% (inactive) | -3.23% (inactive) |
| CN(C)c1ccc(C=NCC2(O)CCOC(C)(C)C2)cc1 (stereo not given) | 91% (inactive) | 91.8% (inactive) | 89.2% (inactive) | 0.32% (inactive) | 88.9% | 89.2% | -7.67% (inactive) | 3.27% (inactive) |
| Cc1csc(NC(=O)c2ccoc2C)n1 | 103% (inactive) | 84.6% (inactive) | 86.3% (inactive) | -5.44% (inactive) | 91.8% | 86.3% | -4.66% (inactive) | -8.39% (inactive) |
| C[C@]12CC[C@@H]3c4ccc(O)cc4C(=O)C[C@H]3[C@@H]1CC[C@@H]2O | 103% (inactive) | 89.2% (inactive) | 80.6% (inactive) | 2.45% (inactive) | 78.2% | 80.6% | -0.39% (inactive) | 2.67% (inactive) |
| Cn1c(=O)[nH]c(=O)c2c1nc(N1CCOCC1)n2CC(O)COc1ccc2ccccc2c1 (stereo not given) | 70% (inactive) | 88.7% (inactive) | 88.3% (inactive) | -1.6% (inactive) | 89.9% | 88.3% | -6.58% (inactive) | -1.82% (inactive) |
| OC(CCN1CCCCC1)(c1ccccc1)c1ccccc1 | 95% (inactive) | 92.7% (inactive) | 84.1% (inactive) | 0.38% (inactive) | 83.7% | 84.1% | -2.21% (inactive) | 0% (inactive) |
| CCOc1cc(C(=O)Nc2c3c(nn2C(C)(C)C)CS(=O)C3)cc(OCC)c1OCC (stereo not given) | 103% (inactive) | 96.7% (inactive) | 101% (inactive) | 7.14% (inactive) | 93.7% | 101% | -1.04% (inactive) | -7.54% (inactive) |
| CC(=O)Nc1nnc(S(N)(=O)=O)s1 | 95% (inactive) | 88.7% (inactive) | 109% (inactive) | 24.6% (inactive) | 84.6% | 109% | -1.82% (inactive) | 3.33% (inactive) |
| CC(=O)Nc1ccc(NC(=O)Cn2cnc3c(cnn3C(C)(C)C)c2=O)cc1 | 101% (inactive) | 87.9% (inactive) | 98.9% (inactive) | 13.8% (inactive) | 85.1% | 98.9% | -5.47% (inactive) | 3.27% (inactive) |
| N#Cc1c(N)n(CCOC(=O)c2cccc(Br)c2)c2nc3ccccc3nc12 | 111% (inactive) | 75.6% (inactive) | 96.4% (inactive) | 3.64% (inactive) | 92.8% | 96.4% | -10.1% (inactive) | 3.55% (inactive) |
| CSCCC(NC(=O)OC(C)(C)C)C(=O)NC(CC(C)C)C(N)=O (stereo not drawn) (Boc-Met-Leu-NH2; configuration not given here) | 91% (inactive) | 97.7% (inactive) | 92% (inactive) | 1.58% (inactive) | 90.4% | 92% | 0.39% (inactive) | 0.16% (inactive) |
| CSc1ncc(Cl)c(C(=O)Nc2ccc(S(=O)(=O)N3CCOCC3)cc2)n1 | 85% (inactive) | 97% (inactive) | 101% (inactive) | 9.55% (inactive) | 91.8% | 101% | -7.67% (inactive) | 0.36% (inactive) |
| O=C(CN1CCC(O)(c2ccc3c(c2)OCO3)CC1)OC1CCCCC1 | 83% (inactive) | 103% (inactive) | 96.8% (inactive) | 3.36% (inactive) | 93.4% | 96.8% | -7.3% (inactive) | 2.73% (inactive) |

| SMILES | viability [1] | viability [2] | viability [3] | differential viability (reversal) ([4]; H69AR cells + 2 uM doxorubicin) | viability [4, 7] | viability [4, 8] | inhibition [5] | inhibition [6] |
| --- | --- | --- | --- | --- | --- | --- | --- | --- |
| COc1ccc(-c2ccc(=O)n(Cc3cc(=O)n4ccccc4n3)n2)cc1 | 102% (inactive) | 107% (inactive) | 97% (inactive) | 5.91% (inactive) | 91.1% | 97% | -3.38% (inactive) | 4.36% (inactive) |
| COc1cccc(NC(=O)COC(=O)c2cccnc2)c1 | 91% (inactive) | 83.9% (inactive) | 91.1% (inactive) | 5.84% (inactive) | 85.3% | 91.1% | -4.93% (inactive) | 4.35% (inactive) |
| COc1ccc(/C(O)=C2\C(=O)C(=O)N(c3cc(C)on3)C2c2ccccc2OC)cc1 (stereo not given) | 105% (inactive) | 101% (inactive) | 78.5% (inactive) | -6.79% (inactive) | 85.3% | 78.5% | -8.27% (inactive) | -5.09% (inactive) |
| CC1(C)CC(=O)C2=C(C1)Nc1ccccc1N=C2 | 66% (inactive) | 82.3% (inactive) | 70.3% (inactive) | -19.7% (inactive) | 90% | 70.3% | -0.41% (inactive) | 2.73% (inactive) |
| CCOC(=O)Cn1nnnc1CN(Cc1ccc(OC)cc1)Cc1cc2cc(C)ccc2[nH]c1=O | 101% (inactive) | 101% (inactive) | 94.3% (inactive) | -0.605% (inactive) | 94.9% | 94.3% | -1.33% (inactive) | 4.55% (inactive) |
| CCOC(=O)C(C#N)C(c1cccnc1)c1c(C)[nH][nH]c1=O (stereo not given) | 77% (inactive) | 107% (inactive) | 105% (inactive) | 9.4% (inactive) | 95.7% | 105% | -7.43% (inactive) | 4% (inactive) |
| Cc1ccc2nc3c(cc2c1)CN(Cc1ccco1)C(=NCC1CCCO1)S3 (stereo not given) | 100% (inactive) | 65.6% (inactive) | 7.64% (active) | -1.93% (inactive) | 9.57% | 7.64% | 9.33% (inactive) | -0.18% (inactive) |
| CCn1cc(C2Nc3ccccc3C(=O)N2O)c(C)n1 (stereo not given) | 93% (inactive) | 126% (inactive) | 90% (inactive) | -0.465% (inactive) | 90.5% | 90% | -5.27% (inactive) | -2.91% (inactive) |
| CC(C)OC(=O)C1C2C=CC3(CN(Cc4cccs4)C(=O)C13)O2 (stereo not given) | 89% (inactive) | 96.7% (inactive) | 90.1% (inactive) | -3.73% (inactive) | 93.8% | 90.1% | -6.44% (inactive) | 2.42% (inactive) |
| Cc1cc(NCC2CCCO2)n2c(nc3ccccc32)c1C#N (stereo not given) | 79% (inactive) | 81.2% (inactive) | 71% (inactive) | 38.9% (inactive) | 32.1% | 71% | -6.44% (inactive) | 1.61% (inactive) |
| Cc1ccc(Nc2nc(Oc3ccc(=O)[nH]n3)nc(N(C)C)n2)cc1 | 81% (inactive) | 101% (inactive) | 94% (inactive) | 16.1% (inactive) | 77.9% | 94% | -3.7% (inactive) | 1.94% (inactive) |
| COc1ccccc1-n1nnnc1SCc1cc2c(cc1Br)OCO2 | 65% (inactive) | 86.1% (inactive) | 72.2% (inactive) | -4.98% (inactive) | 77.2% | 72.2% | -6.16% (inactive) | 4.18% (inactive) |
| CSc1ccccc1NC(=O)CN(c1ccccc1)S(=O)(=O)N(C)C | 83% (inactive) | 98.3% (inactive) | 87.7% (inactive) | 2.04% (inactive) | 85.7% | 87.7% | -8.49% (inactive) | 0.18% (inactive) |
| O=C(CSc1nnc(-c2ccc(Br)cc2)n1C1CCCCC1)N1CCCC1 | 64% (inactive) | 113% (inactive) | 80.2% (inactive) | -6.92% (inactive) | 87.1% | 80.2% | -6.58% (inactive) | -2% (inactive) |
| CCCCC(=O)Nc1ccc(NC(=O)C2CC2)nc1 | 91% (inactive) | 108% (inactive) | 101% (inactive) | -4.46% (inactive) | 106% | 101% | -1.51% (inactive) | -1.13% (inactive) |
| CCOC(=O)C1CCN(C(=O)Nc2ccc3nc(C)c(C)nc3c2)CC1 | 101% (inactive) | 109% (inactive) | 95.5% (inactive) | 15.9% (inactive) | 79.6% | 95.5% | -3.87% (inactive) | -1.09% (inactive) |
| CC(C)CC(c1nnnn1C(C)(C)C)N1CCN(C2CCCC2)CC1 (stereo not given) | 101% (inactive) | 96.6% (inactive) | 95.2% (inactive) | 10.4% (inactive) | 84.8% | 95.2% | -7.33% (inactive) | 2.91% (inactive) |

Source: PubChem BioAssay
